Converted amounts (≈) assume the structure as drawn.
How the values were obtained:
Mus musculus = assay: Toxicity in Rag1 knockout mouse xenografted with human HCT116 cells assessed as body weight loss at 40 mg/kg, ip QD measured on day 7 relative to untreated control; format: organism-based, HCT-116; parameters: dose 40 mg/kg, route intraperitoneal; conditions: in vivo
Procedure, shortened: (§1)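 Male Rag1−/− mice (age-matched, SPF) inoculated s.c. with 5 × 10⁶ HCT-116 cells in PBS. Dosing started at ~150 mm³ tumours: q.d. i.p. in 7.5% DMSO, 42.5% PEG-400, 20% 2-hydroxypropyl-β-cyclodextrin, 30% water; controls received vehicle. Volume = (L × w²) × π/6, measured three times weekly; bodyweight daily. Treatment stopped if mean weight loss >15%; 1-way ANOVA with Holm–Sidak.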

[1] = target: Dual specificity mitogen-activated protein kinase kinase 1 (Homo sapiens) (UniProt Q02750); assay: Inhibition of MKK1 assessed as residual activity at 10 uM
Chain of Dual specificity mitogen-activated protein kinase kinase 1 (Homo sapiens) (Q02750 whole entry): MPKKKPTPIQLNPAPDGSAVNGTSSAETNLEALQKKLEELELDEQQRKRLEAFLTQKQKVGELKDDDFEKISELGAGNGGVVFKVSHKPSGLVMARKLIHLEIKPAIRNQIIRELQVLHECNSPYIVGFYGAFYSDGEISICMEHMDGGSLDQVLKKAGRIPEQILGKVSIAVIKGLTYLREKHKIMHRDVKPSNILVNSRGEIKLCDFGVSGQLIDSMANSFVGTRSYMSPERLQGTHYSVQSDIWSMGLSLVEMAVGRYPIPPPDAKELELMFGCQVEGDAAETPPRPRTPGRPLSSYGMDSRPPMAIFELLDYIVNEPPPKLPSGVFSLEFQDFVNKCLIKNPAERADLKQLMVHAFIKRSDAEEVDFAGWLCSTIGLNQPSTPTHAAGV

HCT-116 = assay: Antitumor activity against human HCT116 cells xenografted in Rag1knockout mouse assessed as tumor growth delay at 40 mg/kg, ip QD measured on day 7 relative to untreated control; format: functional; conditions: route intraperitoneal; procedure, shortened: as §1
[2] = target: Phosphatidylinositol 4,5-bisphosphate 3-kinase catalytic subunit beta isoform (Homo sapiens, UniProt P42338); assay: Inhibition of recombinant PI3K p110beta using L-alpha-phosphatidylinositol as substrate and [gamma33P]ATP after 60 mins by thin layer chromatographic technique
Chain of Phosphatidylinositol 4,5-bisphosphate 3-kinase catalytic subunit beta isoform (P42338 whole entry, canonical isoform): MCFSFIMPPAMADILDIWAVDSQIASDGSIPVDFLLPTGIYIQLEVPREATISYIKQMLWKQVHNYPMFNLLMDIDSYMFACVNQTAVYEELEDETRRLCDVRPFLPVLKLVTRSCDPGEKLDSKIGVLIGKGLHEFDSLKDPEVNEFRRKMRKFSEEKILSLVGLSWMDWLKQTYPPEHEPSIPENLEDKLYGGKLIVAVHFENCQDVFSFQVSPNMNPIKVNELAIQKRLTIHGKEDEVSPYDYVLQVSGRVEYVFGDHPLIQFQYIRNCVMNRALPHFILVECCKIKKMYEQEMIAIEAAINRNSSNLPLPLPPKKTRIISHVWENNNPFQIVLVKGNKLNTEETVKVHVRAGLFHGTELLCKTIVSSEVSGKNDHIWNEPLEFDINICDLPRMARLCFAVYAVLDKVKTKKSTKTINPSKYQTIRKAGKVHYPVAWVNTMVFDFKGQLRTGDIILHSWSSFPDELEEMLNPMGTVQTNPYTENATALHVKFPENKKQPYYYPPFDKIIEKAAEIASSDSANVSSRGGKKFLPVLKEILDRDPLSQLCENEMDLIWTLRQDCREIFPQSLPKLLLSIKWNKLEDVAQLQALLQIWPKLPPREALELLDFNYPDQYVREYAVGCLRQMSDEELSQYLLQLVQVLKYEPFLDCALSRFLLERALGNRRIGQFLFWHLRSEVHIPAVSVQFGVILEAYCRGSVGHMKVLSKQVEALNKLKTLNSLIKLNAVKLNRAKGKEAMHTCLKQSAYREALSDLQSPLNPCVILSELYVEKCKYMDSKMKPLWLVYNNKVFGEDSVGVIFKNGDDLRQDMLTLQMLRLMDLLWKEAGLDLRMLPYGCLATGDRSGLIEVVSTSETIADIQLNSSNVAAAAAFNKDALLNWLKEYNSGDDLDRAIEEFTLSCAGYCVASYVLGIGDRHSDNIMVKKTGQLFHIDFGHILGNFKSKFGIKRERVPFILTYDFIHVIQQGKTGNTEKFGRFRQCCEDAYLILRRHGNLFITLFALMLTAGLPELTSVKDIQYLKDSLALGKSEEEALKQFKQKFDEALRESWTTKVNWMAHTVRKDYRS
Procedure, shortened: (§2)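 In-house recombinant enzyme (0.1 µg) with L-α-phosphatidylinositol in 40 mM Tris-HCl pH 7.4, 200 mM NaCl, 1 mM EDTA; DMSO 1% final. Started with 5 mM MgCl₂, 100 µM ATP plus [γ-³³P]ATP; 1 h at room temperature, stopped with 1 M HCl. Lipids extracted, separated by TLC, phosphorimaged. Nine inhibitor concentrations; two experiments, IC50 averaged.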

[3] = Cytotoxicity against human NZB5 cells assessed as inhibition of [3H]thymidine incorporation measured after 5 days; format: functional, cell-based
Procedure, shortened: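 Early-passage lines grown in α-MEM with insulin, transferrin, selenite and 5% FBS. Wells seeded with 1000 cells; inhibitor in dilution steps up to a maximum of 20. Five days under 5% O₂/5% CO₂/90% N₂, ³H-thymidine added for the last 6 h. Duplicates per dose; fit y = y₀ + ae^−bx; IC50 = 50% reduction in incorporation.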

[4] = target: Serine/threonine-protein kinase mTOR (Homo sapiens, UniProt P42345); assay: Inhibition of mTOR
[5] = target: Misshapen-like kinase 1 (Homo sapiens) (UniProt Q8N4C8); assay: Inhibition of MINK1 assessed as residual activity at 10 uM
Chain of Misshapen-like kinase 1 (Homo sapiens) (Q8N4C8 whole entry, looked up): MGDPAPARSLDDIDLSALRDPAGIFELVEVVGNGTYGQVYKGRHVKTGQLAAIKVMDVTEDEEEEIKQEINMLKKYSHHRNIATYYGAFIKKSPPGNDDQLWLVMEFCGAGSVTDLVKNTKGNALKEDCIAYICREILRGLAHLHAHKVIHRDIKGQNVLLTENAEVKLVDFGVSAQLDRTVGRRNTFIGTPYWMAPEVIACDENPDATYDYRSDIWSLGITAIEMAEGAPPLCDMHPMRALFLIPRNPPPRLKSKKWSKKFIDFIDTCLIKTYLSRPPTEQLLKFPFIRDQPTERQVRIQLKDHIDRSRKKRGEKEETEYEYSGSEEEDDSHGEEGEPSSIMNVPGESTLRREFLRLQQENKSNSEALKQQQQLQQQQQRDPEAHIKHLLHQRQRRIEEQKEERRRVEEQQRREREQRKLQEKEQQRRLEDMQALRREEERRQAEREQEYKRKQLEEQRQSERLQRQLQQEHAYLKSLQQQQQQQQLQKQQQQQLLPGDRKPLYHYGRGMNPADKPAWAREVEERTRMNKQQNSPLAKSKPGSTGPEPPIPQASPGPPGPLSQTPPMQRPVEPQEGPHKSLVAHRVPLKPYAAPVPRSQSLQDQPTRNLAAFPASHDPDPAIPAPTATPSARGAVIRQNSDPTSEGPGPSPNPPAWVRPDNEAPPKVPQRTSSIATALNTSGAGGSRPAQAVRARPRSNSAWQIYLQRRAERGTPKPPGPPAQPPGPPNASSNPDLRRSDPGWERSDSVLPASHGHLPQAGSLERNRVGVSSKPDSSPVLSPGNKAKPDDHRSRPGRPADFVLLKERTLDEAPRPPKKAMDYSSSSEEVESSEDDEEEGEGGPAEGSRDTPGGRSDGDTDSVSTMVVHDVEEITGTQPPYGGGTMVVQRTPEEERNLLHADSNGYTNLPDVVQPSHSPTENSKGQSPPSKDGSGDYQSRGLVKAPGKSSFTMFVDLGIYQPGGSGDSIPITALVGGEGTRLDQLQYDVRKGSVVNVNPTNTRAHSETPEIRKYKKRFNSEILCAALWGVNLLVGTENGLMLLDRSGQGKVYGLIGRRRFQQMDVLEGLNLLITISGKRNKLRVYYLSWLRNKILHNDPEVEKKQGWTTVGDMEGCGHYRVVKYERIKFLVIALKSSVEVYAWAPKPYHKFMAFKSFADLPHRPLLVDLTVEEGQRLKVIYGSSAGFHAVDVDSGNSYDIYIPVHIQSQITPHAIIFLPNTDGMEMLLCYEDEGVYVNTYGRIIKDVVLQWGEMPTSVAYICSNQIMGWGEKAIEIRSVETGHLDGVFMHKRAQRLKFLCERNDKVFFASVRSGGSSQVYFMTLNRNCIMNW

[6] = target: Insulin receptor (Homo sapiens) (UniProt P06213); assay: Inhibition of IR assessed as residual activity at 10 uM
[7] = target: T1, Phosphatidylinositol 4,5-bisphosphate 3-kinase catalytic subunit delta isoform (Homo sapiens, UniProt O00329); assay: Inhibition of recombinant PI3K p110delta using L-alpha-phosphatidylinositol as substrate and [gamma33P]ATP after 60 mins by thin layer chromatographic technique; procedure, shortened: as §2
T1 sequence (O00329 whole entry): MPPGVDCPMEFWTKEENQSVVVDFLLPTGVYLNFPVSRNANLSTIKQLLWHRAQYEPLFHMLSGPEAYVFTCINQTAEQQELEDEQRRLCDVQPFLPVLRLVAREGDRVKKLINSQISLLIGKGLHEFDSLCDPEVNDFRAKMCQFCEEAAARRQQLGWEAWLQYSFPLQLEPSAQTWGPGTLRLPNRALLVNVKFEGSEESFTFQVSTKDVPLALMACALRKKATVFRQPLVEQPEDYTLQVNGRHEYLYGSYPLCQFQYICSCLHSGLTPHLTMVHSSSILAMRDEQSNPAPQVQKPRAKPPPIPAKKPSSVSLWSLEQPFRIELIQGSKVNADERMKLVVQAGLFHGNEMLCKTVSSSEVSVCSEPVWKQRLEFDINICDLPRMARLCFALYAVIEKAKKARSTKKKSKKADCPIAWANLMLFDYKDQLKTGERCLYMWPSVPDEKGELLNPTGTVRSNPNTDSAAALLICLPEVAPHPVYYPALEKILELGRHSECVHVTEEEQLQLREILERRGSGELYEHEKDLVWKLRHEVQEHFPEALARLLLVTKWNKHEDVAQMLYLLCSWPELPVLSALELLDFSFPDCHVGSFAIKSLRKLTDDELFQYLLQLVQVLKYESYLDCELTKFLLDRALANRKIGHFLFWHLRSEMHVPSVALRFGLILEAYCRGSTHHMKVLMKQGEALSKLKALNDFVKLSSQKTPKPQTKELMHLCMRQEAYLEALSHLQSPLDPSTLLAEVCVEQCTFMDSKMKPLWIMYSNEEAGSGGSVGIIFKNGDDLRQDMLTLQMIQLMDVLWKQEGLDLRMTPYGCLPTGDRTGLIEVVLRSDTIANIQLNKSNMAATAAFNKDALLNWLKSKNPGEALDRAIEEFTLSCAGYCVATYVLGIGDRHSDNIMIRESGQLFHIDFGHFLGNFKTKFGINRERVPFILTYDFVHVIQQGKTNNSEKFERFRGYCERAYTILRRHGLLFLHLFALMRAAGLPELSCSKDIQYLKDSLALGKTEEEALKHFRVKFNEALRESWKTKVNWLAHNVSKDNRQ

[8] = target: Phosphatidylinositol 4,5-bisphosphate 3-kinase catalytic subunit alpha isoform (Homo sapiens, UniProt P42336, H1047R); assay: Inhibition of PI3K […] H1047R mutant-mediated PKB phosphorylation at Thr308 in human HCT116 cells after 15 mins by immunoblot analysis; format: cell-based, HCT-116
Chain of Phosphatidylinositol 4,5-bisphosphate 3-kinase catalytic subunit alpha isoform (P42336 whole entry H1047R, canonical isoform): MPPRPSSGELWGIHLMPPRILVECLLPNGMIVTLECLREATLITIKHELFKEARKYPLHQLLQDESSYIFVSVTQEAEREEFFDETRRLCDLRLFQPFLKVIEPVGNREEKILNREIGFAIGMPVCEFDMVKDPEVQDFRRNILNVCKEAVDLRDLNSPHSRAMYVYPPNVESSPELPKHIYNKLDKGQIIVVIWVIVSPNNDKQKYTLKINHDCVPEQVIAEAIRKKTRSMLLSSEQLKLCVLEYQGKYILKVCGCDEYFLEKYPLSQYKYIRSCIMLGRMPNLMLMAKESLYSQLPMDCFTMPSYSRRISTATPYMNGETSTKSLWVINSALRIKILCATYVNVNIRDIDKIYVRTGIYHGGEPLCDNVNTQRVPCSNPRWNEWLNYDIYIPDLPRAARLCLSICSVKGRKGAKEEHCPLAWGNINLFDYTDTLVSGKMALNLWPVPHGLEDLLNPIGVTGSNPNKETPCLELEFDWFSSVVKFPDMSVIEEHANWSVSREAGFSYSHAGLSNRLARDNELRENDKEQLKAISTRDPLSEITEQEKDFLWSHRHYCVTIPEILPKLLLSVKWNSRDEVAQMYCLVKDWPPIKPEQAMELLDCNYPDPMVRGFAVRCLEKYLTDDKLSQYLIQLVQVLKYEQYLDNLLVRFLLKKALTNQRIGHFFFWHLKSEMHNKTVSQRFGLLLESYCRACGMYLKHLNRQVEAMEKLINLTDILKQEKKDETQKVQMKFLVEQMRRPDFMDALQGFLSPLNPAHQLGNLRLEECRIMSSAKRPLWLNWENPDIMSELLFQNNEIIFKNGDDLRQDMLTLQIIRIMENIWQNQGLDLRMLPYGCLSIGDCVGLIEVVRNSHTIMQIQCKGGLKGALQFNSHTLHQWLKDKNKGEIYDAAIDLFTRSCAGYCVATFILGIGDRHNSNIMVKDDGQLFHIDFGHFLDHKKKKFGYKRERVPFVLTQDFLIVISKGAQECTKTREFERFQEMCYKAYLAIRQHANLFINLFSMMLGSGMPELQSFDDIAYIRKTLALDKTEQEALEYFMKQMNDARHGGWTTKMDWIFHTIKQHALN
Procedure, shortened: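 HCT-116 cells in MEM alpha with 10% FBS and penicillin/streptomycin, seeded, grown 1 day, then starved overnight serum-free. Inhibitor in DMSO (0.1% final) at varying concentrations for 15 min, then 500 nM insulin for 5 min. Lysates immunoblotted for phospho-PKB at Ser473 or Thr308.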

[9] = Aqueous solubility of the compound; format: physicochemical; conditions: water
Procedure, shortened: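 Solid mixed with water to make 2 mM, sonicated 15 min, centrifuged 13000 rpm for 6 min. Clear supernatant diluted 2-fold with water, recentrifuged and injected on HPLC. Peak area compared with a DMSO standard solution of the compound, correcting for dilution and injection volume.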

[10] = AUC (0 to infinity) in CD1 mouse at 10 mg/kg, ip; format: ADME, organism-based; parameters: time infinity, dose 10 mg/kg, route intraperitoneal; conditions: plasma
Procedure, shortened: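 Age-matched specific pathogen-free male CD-1 mice; single 10 mg/kg i.p. dose in 5% DMSO, 45% PEG-400, 20% 2-hydroxypropyl-β-cyclodextrin, 30% water. Blood sampled at multiple times post-dose; plasma taken after centrifugation (10 min, 6000 rpm, 20 °C). Plasma analysed by LC-MS/MS; parameters from non-compartmental analysis.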

[11] = Inhibition of PKA assessed as residual activity at 1 uM
[12] = target: Ribosomal protein S6 kinase alpha-1 (Homo sapiens) (UniProt Q15418); assay: Inhibition of RSK1 assessed as residual activity at 10 uM
Chain of Ribosomal protein S6 kinase alpha-1 (Homo sapiens) (Q15418 whole entry): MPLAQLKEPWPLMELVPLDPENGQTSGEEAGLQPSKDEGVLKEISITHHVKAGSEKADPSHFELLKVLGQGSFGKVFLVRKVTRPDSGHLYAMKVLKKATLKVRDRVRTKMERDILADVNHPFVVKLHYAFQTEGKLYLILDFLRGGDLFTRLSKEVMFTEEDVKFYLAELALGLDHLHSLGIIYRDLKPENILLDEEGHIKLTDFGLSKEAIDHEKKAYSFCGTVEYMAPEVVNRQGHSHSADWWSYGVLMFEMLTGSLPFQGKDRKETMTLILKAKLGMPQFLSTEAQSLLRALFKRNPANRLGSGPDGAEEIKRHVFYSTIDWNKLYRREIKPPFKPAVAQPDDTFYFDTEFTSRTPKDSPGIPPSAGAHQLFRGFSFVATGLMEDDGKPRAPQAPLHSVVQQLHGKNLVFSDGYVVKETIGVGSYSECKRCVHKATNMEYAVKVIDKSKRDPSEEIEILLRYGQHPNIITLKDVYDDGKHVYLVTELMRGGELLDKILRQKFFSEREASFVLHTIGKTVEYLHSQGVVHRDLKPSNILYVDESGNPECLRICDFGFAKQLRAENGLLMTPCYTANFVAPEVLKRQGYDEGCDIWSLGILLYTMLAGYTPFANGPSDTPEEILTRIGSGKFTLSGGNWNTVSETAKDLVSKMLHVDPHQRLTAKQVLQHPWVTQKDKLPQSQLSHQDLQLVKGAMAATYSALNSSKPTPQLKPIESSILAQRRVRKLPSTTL

- Activity [1]: 5%
- IC50 [2]: 51 nM
- IC50 [4]: 234 nM
- Activity [5]: 2%
- Activity [6]: 14%
- IC50 [7]: 54 nM
- IC50 [8]: 49 nM
- solubility [9]: 1.2 µg/mL (≈ 2.8 µM)
- AUC(0-inf) [10]: 3.16 µM·h
- Activity [11]: 59%
- Activity [12]: 5%
Compound: Cc1ccc([N+](=O)[O-])cc1S(=O)(=O)N(CCO)/N=C/c1cnn2ccc(C#N)cc12
- Activity (Mus musculus): > 15%
- Activity (HCT-116): 43.8%
- IC50 [3]: 60 nM

Reference: ChEMBL document CHEMBL1926530, “Novel pyrazolo[1,5-a]pyridines as p110α-selective PI3 kinase inhibitors: Exploring the benzenesulfonohydrazide SAR” (Bioorg Med Chem, 2012)
